Compound activity from PubChem BioAssay.
Rows were chosen to be rich in hits. Some 1.8% of all compounds tested hit in one or more screens of this group.
TPT1 inh: C. albicans TPT1 enzyme inhibition. recombinant caTPT1, FP RNA substrate dephosphorylation. inhibition, % at 5 µM. 300,000 tested, 0.81% active. AID 1962;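 active means inhibition above the mean of all tested compounds plus 3 SD, set per screening campaign, cut at about 24% in these data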;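 further: plate controls were DMSO alone for no effect and ferristatin control at 100 nM for full effect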
CSN deneddyl inh: blocks human CSN-mediated cullin deneddylation; Purified CSN, SCF-Nedd8-OG deneddylation, fluorescence polarization; inhibition, % at 12.5 µM; 360,000 tested, 0.38% active; AID 651999;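 active means pattern-corrected inhibition above about 35%, with an unprinted fluorescence ratio check between 0.5 and 1.5, limit read from the data, passing the limit was not always enough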;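 further: 0% = enzyme with substrate and 100% = substrate without enzyme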
Target sequence (Q92905 whole entry, looked up, one chain of several): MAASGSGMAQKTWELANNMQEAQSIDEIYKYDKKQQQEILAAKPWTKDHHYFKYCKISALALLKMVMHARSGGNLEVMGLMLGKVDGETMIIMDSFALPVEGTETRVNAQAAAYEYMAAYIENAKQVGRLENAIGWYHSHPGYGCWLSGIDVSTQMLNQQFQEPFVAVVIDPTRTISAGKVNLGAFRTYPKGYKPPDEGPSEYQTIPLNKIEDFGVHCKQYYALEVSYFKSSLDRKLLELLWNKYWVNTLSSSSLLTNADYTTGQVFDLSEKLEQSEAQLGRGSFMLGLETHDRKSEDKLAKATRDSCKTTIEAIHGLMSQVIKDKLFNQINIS
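Detection – fluorescence polarization · System – HEK293T-derived human Csn5 enzyme · Controls – substrate-only high control, full reaction low control · Timing – 90 min, room temperature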
HNF4A DNA FP: change in binding of human HNF4 alpha to DNA; P41235; HNF4a-FITC DNA binding, fluorescence polarization, 1 h; activity change, % at 10 µM; 360,000 tested, 0.3% active; AID 1224865; in the data active means activity change above about 30%, passing the limit was not always enough
SENP1 inh: SENP1 (human) catalytic domain inhibition. 360,000 tested, 0.21% active. Q9P0U3. inhibition, % at 10 µM. AID 624204. recombinant SENP1 catalytic domain, CyPet-SUMO1-YPet FRET cleavage;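 active means inhibition at least 30% at 10 µM, raw YFP signal under a set limit, fluorescence ratio 0.5 to 1.5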;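 further: 0% = enzyme with DMSO and 100% = no enzyme wells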
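Assay system – human recombinant His6-tagged SENP1 catalytic domain enzyme · Input – SENP1 enzyme, 20 pM final · Buffer or medium – Tris pH 8 buffer plus EDTA, NaCl, BME, BSA, NP40, catalase · Schedule – 50 min reaction at room temperature · Technique – FRET read of cyan and yellow fluorescence · Control set – no-enzyme wells low, DMSO-plus-enzyme wells high control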
SUMO HTRF inh: blocks human SUMOylation mediated by UBC9. HTRF SUMOylation assay, SAE1/SAE2 + UBC9, in vitro. P63279. AID 2006. 290,000 tested, 0.36% active. inhibition, % at 35 µM; in the data active means inhibition above about 50%, passing the limit was not always enough
Target sequence (P63279 whole entry, looked up): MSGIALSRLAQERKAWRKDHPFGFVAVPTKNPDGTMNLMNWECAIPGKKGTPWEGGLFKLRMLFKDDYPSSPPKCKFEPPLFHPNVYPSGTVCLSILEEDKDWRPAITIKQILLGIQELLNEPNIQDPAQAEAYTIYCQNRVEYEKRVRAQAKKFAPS
Rpn11 block: inhibitors of human proteasome Rpn11 | calls only at 20 µM | O00487 | human 26S proteasome, Ub4-pepOG fluorescence polarization; 20S core pre-blocked with epoxomicin | 360,000 tested, 0.59% active;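 active means inhibition at 20 µM, scaled to each plate's controls, above about 33%, limit read from the data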
Rpn11 confirm: Rpn11 inhibition confirmation, single concentration. shares compounds with Rpn11 block. purified human 26S proteasome, Ub4-pepOG fluorescence polarization; proteasome pretreated with epoxomicin. inhibition, % at 20 µM. 1,900 tested, 29% active
MMP-2 counter: counter-screen for RPN11 inhibitors: inhibition of human MMP-2; shares compounds with Rpn11 block; recombinant MMP-2, FRET peptide cleavage fluorescence; inhibition, % at 20 µM; 1,900 tested, 4% active; AID 602330;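 further: human MMP-2 activated beforehand with APMA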
Thrombin inh: counter-screen for RPN11 inhibitors: inhibition of bovine thrombin; shares compounds with Rpn11 block; bovine thrombin cleavage of Ub4-pepOG, fluorescence polarization; inhibition, % at 20 µM; 1,900 tested, 13% active; AID 602333;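 active means mean inhibition at least 40% at 20 µM, or signal 3 deviations below plate average, so some actives read negative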;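 further: plate controls were thrombin with DMSO for no effect and buffer wells lacking thrombin for full effect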
* = called active by the depositor; i = inactive; · = no result given; + = active, no number; ! = not confirmed by another sample. Unless noted, no stated cut-off is given here; in the data, active means inhibition above about 40%; inactive means the rest.

SMILES	TPT1 inh	CSN deneddyl inh	HNF4A DNA FP	SENP1 inh	SUMO HTRF inh	Rpn11 block	Rpn11 confirm	MMP-2 counter	Thrombin inh
CCCCCCSc1cc(-c2nc3cc(C)ccn3c2NC2CCCCC2)ccc1OC	8.3	16.8	25.7	-0.5	·	+	11.0	7.4	-12.4
CCCCCCCCCCOC(=O)Cn1c(COc2ccc(Cl)cc2)[n+](C)c2ccccc21	-4.5	5.4	12.9	0.8	8.2	+	49.8*	-5.0	-17.6
COc1ccc2nc(/C(C#N)=C\c3ccc(C(=O)O)cc3)[nH]c2c1	22.9	11.1	13.2	-23.7	52.3*	+	32.9	-23.4	26.5
Cc1ccc(OCC(=O)NNC(=O)CSc2ncnc3sc(C)c(C)c23)cc1	-2.4	37.6*	2.8	-0.7	6.5	+	57.2*	68.3*	-9.8
COc1ccc(-c2ccc(C#N)c(SCC(=O)Nc3sc4c(c3C#N)CCC4)n2)cc1OC	14.8	120.9	47.4*	4.5	52.3*	+	12.4	-18.1	3.6
O=[N+]([O-])c1ccc(N=Cc2sc3ccccc3c2O)cc1	51.1*	33.1	5.0	-133.9	6.0	+	-5.0	-62.9	-8.6
C=CC[n+]1c(-c2ccc(OCC)cc2)csc1NNC(=O)Nc1ccccc1	11.8	1.0	-0.7	-15.6	-11.9	+	-21.8	11.5	-28.1
CCCN1CCN(C(=O)C2CCN(S(=O)(=O)c3ccc4c(c3)NC(=O)C(C)S4)CC2)CC1 (stereo not given)	9.1	15.2	24.4	10.4	3.0	+	27.6	-1.3	14.8
CCC(Oc1cccc(Cl)c1)C(=O)N1CCCN(C)CC1 (stereo not given)	-2.5	2.9	3.2	0.0	7.7	i	·	·	·
CCc1ccccc1NC(=O)N1CCCC(CCC(=O)N(C)CCc2ccccn2)C1 (stereo not given)	-0.6	-2.3	24.6	0.5	-8.9	+	-8.6	-10.9	-7.5
O=C1NC(=O)/C(=C\c2ccccc2OCc2ccc([N+](=O)[O-])cc2)N1	-1.3	2.5	0.8	1.8	12.4	+	-11.5	-27.1	-15.4
Cc1ccc(/C(O)=C2/C(=O)C(=O)N(c3ccccn3)C2c2ccc(F)cc2)cc1 (stereo not given)	-0.7	2.6	2.8	10.3	22.8	i	·	·	·
Cc1ccc(-c2nc3cc(C)ccc3o2)cc1	2.4	-0.4	2.9	-0.4	8.0	i	·	·	·
COc1ccc2cc(-c3csc(-c4cccnc4)n3)ccc2c1	0.0	20.9	-0.9	-4.2	-2.6	+	9.2	-11.9	3.4
CCOC(=O)c1ccc(NC(=O)Cn2nnc3ccccc32)cc1	-4.2	-4.7	4.8	3.3	30.3	i	·	·	·
Cc1cc(C)c2c(n1)sc1c(O)cc(=O)[nH]c12	2.0	-5.0	-3.0	-3.0	14.8	i	·	·	·
COc1cccc(C2C3=C(N=c4s/c(=C\c5ccc(O)cc5)c(=O)n42)c2ccccc2CC3)c1OC (stereo not given)	0.9	-7.8	8.3	12.3	-2.4	i	·	·	·
CCOC(=O)c1sc2nc(CSc3ccccc3Cl)[nH]c(=O)c2c1C	16.1	3.1	13.1	11.5	8.1	·	·	·	·
O=C(Cc1cccs1)N1CCC(c2nc3c(nnn3Cc3ccccc3)c(=O)[nH]2)CC1	1.2	2.7	1.3	2.4	-6.4	+	-5.2	-9.2	-9.2
O=C(N/N=C/c1ccc(OC(=O)c2ccc3c(c2)OCO3)cc1)c1cncc(Br)c1	0.2	4.8	8.8	4.8	-16.3	+	4.9	8.4	-1.0
COc1ccc(NC(=O)c2ccc(C)cc2Cl)c([N+](=O)[O-])c1	1.8	4.8	-5.0	3.5	8.0	+	-6.1	-25.6	-8.3
O=C(CSc1nc2ccccc2c(=O)n1-c1ccccc1)c1cccc([N+](=O)[O-])c1	-0.2	3.3	5.1	2.7	·	i	·	·	·
